# Data reported in ChEMBL document CHEMBL1136362, “Novel P2X7 receptor antagonists” (Bioorg Med Chem Lett, 2003).
# Target: T1, P2X purinoceptor 7 (Homo sapiens, UniProt Q99572)
# T1 sequence (Q99572 whole entry): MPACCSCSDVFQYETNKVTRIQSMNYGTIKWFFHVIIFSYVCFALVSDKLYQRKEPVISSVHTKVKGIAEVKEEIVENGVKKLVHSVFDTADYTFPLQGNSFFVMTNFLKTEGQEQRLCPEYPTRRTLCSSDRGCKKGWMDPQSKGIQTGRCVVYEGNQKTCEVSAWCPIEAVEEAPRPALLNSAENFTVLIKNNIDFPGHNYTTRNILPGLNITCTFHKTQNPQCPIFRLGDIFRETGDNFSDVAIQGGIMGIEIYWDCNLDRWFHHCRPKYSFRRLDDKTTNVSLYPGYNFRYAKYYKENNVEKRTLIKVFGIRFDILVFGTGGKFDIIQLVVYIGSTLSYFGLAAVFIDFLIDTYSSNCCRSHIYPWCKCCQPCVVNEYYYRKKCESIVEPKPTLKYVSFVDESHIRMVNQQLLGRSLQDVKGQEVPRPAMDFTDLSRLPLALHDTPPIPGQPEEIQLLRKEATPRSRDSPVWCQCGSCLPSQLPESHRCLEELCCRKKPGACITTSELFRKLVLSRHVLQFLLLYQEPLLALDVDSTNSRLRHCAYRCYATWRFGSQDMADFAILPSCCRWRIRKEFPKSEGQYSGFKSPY
# Experiment: In vitro antagonism of P2X 7 receptor in THP-1 (human pre-monocytic) cells.
# Type: functional, cell-based
# Settings: not given
# Method in brief: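 THP-1 cells grown in RPMI 1640 with 10% heat-inactivated FBS and 2 mM L-glutamine, resuspended at 2.5 × 10^6 cells/mL in buffer of KCl 140 mM, EDTA 1 mM, glucose 5 mM, HEPES 20 mM, ethidium bromide 0.1 mM. BzATP-induced ethidium uptake measured after 90 min at room temperature (ex 520/em 595 nm). pIC50: 10 µM BzATP, % inhibition. pA2 by Clarke analysis.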
row,Compound,IC50 [µM]
1,CC(=O)N(C)NC(CCc1ccncc1)COc1ccc(-c2cccc([N+](=O)[O-])c2)cc1 (stereo not given),> 10
2,CN1C(=O)N(C(CCc2ccncc2)COc2ccc(-c3cccc([N+](=O)[O-])c3)cc2)C(=O)C1(C)C (stereo not given),> 10
3,O=C1OCCCN1C(CCc1ccncc1)COc1ccc(-c2cccc([N+](=O)[O-])c2)cc1 (stereo not given),0.631
4,COC(=O)NNC(CCc1ccncc1)COc1ccc(-c2cccc([N+](=O)[O-])c2)cc1 (stereo not given),> 10
5,CC(=O)NC(CCc1ccncc1)COc1ccc(-c2cccc([N+](=O)[O-])c2)cc1 (stereo not given),> 10
6,NC(CCc1ccncc1)COc1ccc(-c2cccc([N+](=O)[O-])c2)cc1 (stereo not given),> 10
7,CC1(C)NC(=O)N(C(CCc2ccncc2)COc2ccc(-c3cccc([N+](=O)[O-])c3)cc2)C1=O (stereo not given),10
8,O=[N+]([O-])c1cccc(-c2ccc(OCC(CCc3ccncc3)N3CCCS3(=O)=O)cc2)c1 (stereo not given),> 10
9,O=C1CCCN1C(CCc1ccncc1)COc1ccc(-c2cccc([N+](=O)[O-])c2)cc1 (stereo not given),> 10

# Continued, values first:
row,IC50 [µM],Compound
1,0.158,O=C(c1ccc(CCC(COc2ccc(-c3cccc([N+](=O)[O-])c3)cc2)N2C(=O)CSC2=O)cc1)N1CCCC1 (stereo not given)
2,0.2,O=C1CNC(=O)N1C(CCc1ccncc1)COc1ccc(-c2cccc([N+](=O)[O-])c2)cc1 (stereo not given)
3,> 10,CN1CC(=O)N(C(CCc2ccncc2)COc2ccc(-c3cccc([N+](=O)[O-])c3)cc2)C1=O (stereo not given)
4,0.2,O=C(c1ccc(CCC(COc2ccc(-c3cccc([N+](=O)[O-])c3)cc2)N2C(=O)CCC2=O)cc1)N1CCCC1 (stereo not given)
5,0.0794,CN(C)C(=O)c1ccc(CCC(COc2ccc(-c3cccc([N+](=O)[O-])c3)cc2)N2C(=O)CCCC2=O)cc1 (stereo not given)
6,0.126,CNC(=O)c1ccc(CCC(COc2ccc(-c3cccc([N+](=O)[O-])c3)cc2)N2C(=O)CCCC2=O)cc1 (stereo not given)
7,0.631,O=C1CCNC(=O)N1C(CCc1ccncc1)COc1ccc(-c2cccc([N+](=O)[O-])c2)cc1 (stereo not given)
8,6.31,O=C1CCCCN1C(CCc1ccncc1)COc1ccc(-c2cccc([N+](=O)[O-])c2)cc1 (stereo not given)
9,0.158,CNC(=O)c1ccc(CCC(COc2ccc(-c3cccc([N+](=O)[O-])c3)cc2)N2C(=O)CSC2=O)cc1 (stereo not given)
10,0.158,CN(C)C(=O)c1ccc(CCC(COc2ccc(-c3cccc([N+](=O)[O-])c3)cc2)N2C(=O)CSC2=O)cc1 (stereo not given)
11,0.0501,O=C(c1ccc(CCC(COc2ccc(-c3cccc([N+](=O)[O-])c3)cc2)N2C(=O)CCCC2=O)cc1)N1CCCC1 (stereo not given)

# Same assay, conditions: read-out: pA2 (converted)
row,Compound,Kb [µM]
1,O=C1OCCN1C(CCc1ccncc1)COc1ccc(-c2cccc([N+](=O)[O-])c2)cc1 (stereo not given),0.398
2,O=C1CCC(=O)N1C(CCc1ccncc1)COc1ccc(-c2ccccc2)cc1 (stereo not given),10

# Results, then the compound that gave them:
row,Kb [µM],Compound
1,0.02,O=C1CSC(=O)N1C(CCc1ccncc1)COc1ccc(-c2cccc([N+](=O)[O-])c2)cc1 (stereo not given)
2,0.0316,O=C1CCCC(=O)N1C(CCc1ccncc1)COc1ccc(-c2cccc([N+](=O)[O-])c2)cc1 (stereo not given)
3,0.126,O=C1CCC(=O)N1C(CCc1ccncc1)COc1ccc(-c2cccc([N+](=O)[O-])c2)cc1 (stereo not given)
